Assay results as given in ChEMBL document CHEMBL3112482, “Nonclassical antifolates, part 5. Benzodiazepine analogs as a new class of DHFR inhibitors: synthesis, antitumor testing and molecular modeling study” (Eur J Med Chem, 2014).

What was measured:
OVCAR-8 = test: Growth inhibition of human OVCAR8 cells at 10 uM after 48 hrs; assay type: functional; conditions: OVCAR-8, 48 h, read-out: GI
Outline: (§1)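 Single-dose primary screen in the NCI 60 human tumour cell line panel, run at the NCI facility. The panel covers nine subpanels: leukaemia, non-small cell lung, colon, CNS, melanoma, ovarian, renal, prostate and breast. Read-out was percent growth of treated cells, shown as a mean graph and reported as percent growth inhibition.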

[1] = Growth inhibition of human OVCAR4 cells at 10 uM after 48 hrs; assay type: functional; conditions: OVCAR-4, 48 h, read-out: GI; outline: as §1
[2] = Cytotoxicity against human non-small cell lung cancer cells at 10 uM after 48 hrs; assay type: functional; conditions: Cancer cell lines; outline: as §1
MDA-MB-231 = test: Growth inhibition of human MDA-MB-231 cells at 10 uM after 48 hrs; assay type: functional; conditions: MDA-MB-231, 48 h, read-out: GI; outline: as §1
HL-60(TB) = test: Growth inhibition of human HL-60(TB) cells at 10 uM after 48 hrs; assay type: functional; conditions: HL-60, 48 h, read-out: GI
Outline: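 NCI 60-cell-line human tumour panel covering nine subpanels (leukaemia, non-small cell lung, colon, CNS, melanoma, ovarian, renal, prostate, breast), run at the NCI facility. Primary screen tested a single dose of each compound. Read-out was percent growth of treated cells versus untreated cells, reported from the mean graph as percentage growth inhibition.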

LOX IMVI = test: Growth inhibition of human LOXIMVI cells at 10 uM after 48 hrs; assay type: functional; conditions: read-out: GI; outline: as §1
SR = test: Growth inhibition of human SR cells at 10 uM after 48 hrs; assay type: functional; conditions: read-out: GI
Outline: (§2)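 NCI 60-cell-line disease-oriented human tumor panel, single-dose primary screen at 10 µM. Data given as mean-graph percent growth of treated cells, reported as percent growth inhibition (GI %).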

[3] = Growth inhibition of human OVCAR5 cells at 10 uM after 48 hrs; assay type: functional; conditions: OVCAR-5, 48 h, read-out: GI; outline: as §1
SW-620 = test: Growth inhibition of human SW620 cells at 10 uM after 48 hrs; assay type: functional; conditions: SW-620, 48 h, read-out: GI; outline: as §2
[4] = Cytotoxicity against human leukemia cells at 10 uM after 48 hrs; assay type: functional; conditions: Leukemia cell
Malme-3M = test: Growth inhibition of human MALME-3M cells at 10 uM after 48 hrs; assay type: functional; conditions: read-out: GI; outline: as §1
PC-3 = test: Growth inhibition of human PC3 cells at 10 uM after 48 hrs; assay type: functional; conditions: PC-3, 48 h, read-out: GI; outline: as §1
[5] = Cytotoxicity against human renal cancer cells at 10 uM after 48 hrs; assay type: functional; conditions: Cancer cell lines
A549 = test: Growth inhibition of human A549 cells at 10 uM after 48 hrs; assay type: functional; conditions: A549, 48 h, read-out: GI; outline: as §1
K562 = test: Growth inhibition of human K562 cells at 10 uM after 48 hrs; assay type: functional; conditions: K562, 48 h, read-out: GI; outline: as §1
NCI-H226 = test: Growth inhibition of human NCI-H226 cells at 10 uM after 48 hrs; assay type: functional; conditions: NCI-H226, 48 h, read-out: GI; outline: as §1
MCF7 = test: Growth inhibition of human MCF7 cells at 10 uM after 48 hrs; assay type: functional; conditions: MCF7, 48 h, read-out: GI; outline: as §1
Dihydrofolate reductase = biological target: T1, Dihydrofolate reductase (Bos taurus, UniProt P00376); test: Inhibition of bovine liver DHFR measured for every 1 min of 10 mins
T1 sequence (P00376 whole entry): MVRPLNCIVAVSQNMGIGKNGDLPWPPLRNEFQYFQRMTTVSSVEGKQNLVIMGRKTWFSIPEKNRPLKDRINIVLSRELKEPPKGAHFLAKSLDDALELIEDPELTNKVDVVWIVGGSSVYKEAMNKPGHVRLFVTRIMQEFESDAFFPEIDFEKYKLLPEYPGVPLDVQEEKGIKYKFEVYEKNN

T47D = test: Growth inhibition of human T47D cells at 10 uM after 48 hrs; assay type: functional; conditions: read-out: GI; outline: as §2
SNB-19 = test: Growth inhibition of human SNB19 cells at 10 uM after 48 hrs; assay type: functional; conditions: SNB-19, 48 h, read-out: GI; outline: as §2
[6] = Growth inhibition of human SF539 cells at 10 uM after 48 hrs; assay type: functional; conditions: SF-539, 48 h, read-out: GI; outline: as §2
OVCAR-3 = test: Growth inhibition of human OVCAR3 cells at 10 uM after 48 hrs; assay type: functional; conditions: OVCAR-3, 48 h, read-out: GI; outline: as §1
HOP-62 = test: Growth inhibition of human HOP62 cells at 10 uM after 48 hrs; assay type: functional; conditions: HOP-62, 48 h, read-out: GI; outline: as §1
[7] = Growth inhibition of human UO31 cells at 10 uM after 48 hrs; assay type: functional; conditions: UO-31, 48 h, read-out: GI; outline: as §2
[8] = Growth inhibition of human Hs 578T cells at 10 uM after 48 hrs; assay type: functional; conditions: read-out: GI; outline: as §1
SK-OV-3 = test: Growth inhibition of human SKOV3 cells at 10 uM after 48 hrs; assay type: functional; conditions: SK-OV-3, 48 h, read-out: GI; outline: as §2
ACHN = test: Growth inhibition of human ACHN cells at 10 uM after 48 hrs; assay type: functional; conditions: read-out: GI; outline: as §1
[9] = Growth inhibition of human NCI-ADR-RES cells at 10 uM after 48 hrs; assay type: functional; conditions: read-out: GI; outline: as §1
MDA-MB-435 = test: Growth inhibition of human MDA-MB-435 cells at 10 uM after 48 hrs; assay type: functional; conditions: MDA-MB-435, 48 h, read-out: GI; outline: as §1
SK-MEL-5 = test: Growth inhibition of human SK-MEL-5 cells at 10 uM after 48 hrs; assay type: functional; conditions: SK-MEL-5, 48 h, read-out: GI; outline: as §2
NCI-H322M = test: Growth inhibition of human NCI-H322M cells at 10 uM after 48 hrs; assay type: functional; conditions: read-out: GI; outline: as §1
NCI-H23 = test: Growth inhibition of human NCI-H23 cells at 10 uM after 48 hrs; assay type: functional; conditions: NCI-H23, 48 h, read-out: GI; outline: as §1
SNB-75 = test: Growth inhibition of human SNB75 cells at 10 uM after 48 hrs; assay type: functional; conditions: SNB-75, 48 h, read-out: GI; outline: as §2
SF-268 = test: Growth inhibition of human SF268 cells at 10 uM after 48 hrs; assay type: functional; conditions: SF-268, 48 h, read-out: GI; outline: as §2
TK-10 = test: Growth inhibition of human TK10 cells at 10 uM after 48 hrs; assay type: functional; conditions: TK-10, 48 h, read-out: GI; outline: as §2
U-251 = test: Growth inhibition of human U251 cells at 10 uM after 48 hrs; assay type: functional; conditions: U-251, 48 h, read-out: GI; outline: as §2
SK-MEL-28 = test: Growth inhibition of human SK-MEL-28 cells at 10 uM after 48 hrs; assay type: functional; conditions: SK-MEL-28, 48 h, read-out: GI; outline: as §2
SK-MEL-2 = test: Growth inhibition of human SK-MEL-2 cells at 10 uM after 48 hrs; assay type: functional; conditions: SK-MEL-2, 48 h, read-out: GI; outline: as §2
[10] = Growth inhibition of human EKVX cells at 10 uM after 48 hrs; assay type: functional; conditions: read-out: GI; outline: as §1

COc1ccc(/C=C2\CCCc3c2nc(N)nc3-c2ccc(OC)c(OC)c2)cc1OC
inhibition of growth at 10 µM (OVCAR-8): 89.4% | inhibition of growth at 10 µM [1]: 46.7% | GI50 [2]: 22.1 µM | TGI [2]: 71.1 µM | CC50 ([2]; read-out: LC50 (the source's name)): 94.3 µM | inhibition of growth at 10 µM (MDA-MB-231): < 30% | inhibition of growth at 10 µM (HL-60(TB)): 57.7% | inhibition of growth at 10 µM (LOX IMVI): 87.1% | inhibition of growth at 10 µM (SR): 71.9% | inhibition of growth at 10 µM [3]: < 30% | inhibition of growth at 10 µM (SW-620): 59.3% | GI50 [4]: 2.1 µM | LC50 [4]: > 100 µM | TGI [4]: 65.1 µM | inhibition of growth at 10 µM (Malme-3M): 47.5% | inhibition of growth at 10 µM (PC-3): 38.5% | CC50 [5]: 93.6 µM | GI50 [5]: 7.8 µM | TGI [5]: 66.7 µM | inhibition of growth at 10 µM (A549): 41.2% | inhibition of growth at 10 µM (K562): 44% | inhibition of growth at 10 µM (NCI-H226): 65.9% | inhibition of growth at 10 µM (MCF7): 72.4% | IC50 (Dihydrofolate reductase): 14 µM | inhibition of growth at 10 µM (T47D): < 30% | inhibition of growth at 10 µM (SNB-19): < 30% | inhibition of growth at 10 µM [6]: < 30% | inhibition of growth at 10 µM (OVCAR-3): 89.2% | inhibition of growth at 10 µM (HOP-62): 43% | inhibition of growth at 10 µM [7]: 37.1% | inhibition of growth at 10 µM [8]: < 30% | inhibition of growth at 10 µM (SK-OV-3): 55.9% | inhibition of growth at 10 µM (ACHN): 72.7% | inhibition of growth at 10 µM [9]: 74.9% | inhibition of growth at 10 µM (MDA-MB-435): 69.2% | inhibition of growth at 10 µM (SK-MEL-5): 60.3% | inhibition of growth at 10 µM (NCI-H322M): < 30% | inhibition of growth at 10 µM (NCI-H23): 50.7% | inhibition of growth at 10 µM (SNB-75): 36.1% | inhibition of growth at 10 µM (SF-268): 36.2% | inhibition of growth at 10 µM (TK-10): < 30% | inhibition of growth at 10 µM (U-251): 62.2% | inhibition of growth at 10 µM (SK-MEL-28): 34.7% | inhibition of growth at 10 µM (SK-MEL-2): 43.2% | inhibition of growth at 10 µM [10]: < 30%
